Laboratory results from ChEMBL document CHEMBL1146809, “(+)-3-[2-(Benzo[b]thiophen-2-yl)-2-oxoethyl]-1-azabicyclo[2.2.2]octane as potent agonists for the alpha7 nicotinic acetylcholine receptor” (Bioorg Med Chem Lett, 2004).

biological target: T1, Neuronal acetylcholine receptor subunit alpha-7 (Rattus norvegicus, UniProt Q05941); assay: Binding affinities for the alpha 7 nicotinic acetylcholine receptor was determined in PC12 cells; assay type: cell-based, PC-12
T1 sequence (Q05941 whole entry): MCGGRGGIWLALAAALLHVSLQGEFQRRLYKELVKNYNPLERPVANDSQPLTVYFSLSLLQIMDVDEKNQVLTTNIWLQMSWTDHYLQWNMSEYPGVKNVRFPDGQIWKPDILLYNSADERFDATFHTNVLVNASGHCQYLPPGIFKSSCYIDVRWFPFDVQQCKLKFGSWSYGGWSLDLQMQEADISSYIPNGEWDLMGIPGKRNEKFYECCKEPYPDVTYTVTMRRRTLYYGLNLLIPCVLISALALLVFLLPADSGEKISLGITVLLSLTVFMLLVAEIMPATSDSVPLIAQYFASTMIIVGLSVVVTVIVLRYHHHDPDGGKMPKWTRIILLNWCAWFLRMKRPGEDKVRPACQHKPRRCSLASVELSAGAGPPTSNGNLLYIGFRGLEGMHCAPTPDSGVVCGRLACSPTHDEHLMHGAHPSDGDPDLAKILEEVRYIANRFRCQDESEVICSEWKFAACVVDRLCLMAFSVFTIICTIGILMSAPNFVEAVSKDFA

In order of falling IC50:
1. c1ccc2c(COC3CN4CCC3CC4)cccc2c1 (configuration not stated)  730 nM
2. c1ccc2cc(COC3CN4CCC3CC4)ccc2c1 (configuration not stated)  150 nM

tested on: not listed separately; assay: Cmax wa determined in rat plasma at 30 mg/kg after po administration; assay type: ADME, organism-based; set-up: dose 30 mg/kg, route oral
In short: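 Rats were dosed orally at 30 mg/kg. The read-out was the peak plasma concentration (Cmax), reported in ng/mL.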

In order of falling Cmax:
1. c1ccc2sc(CCC3CN4CCC3CC4)cc2c1 (stereo in doubt; 16b)  450 ng/mL
2. O=C(CC1CN2CCC1CC2)c1cc2ccccc2s1 (stereo in doubt; 15b)  270 ng/mL

biological target: T1, Neuronal acetylcholine receptor subunit alpha-7; assay: Alpha 7 nicotinic acetylcholine receptor binding activity in PC12 cells; assay type: cell-based, PC-12

In order of falling IC50:
1. O=C(c1cc2ccccc2s1)C1CN2CCC1CC2 (configuration not stated)  950 nM
2. COc1ccc(Cc2cccnc2-c2cccnc2)c(OC)c1  760 nM
3. c1ccc2sc(CO[C@H]3CN4CCC3CC4)cc2c1  515 nM
4. c1ccc2sc(CCCC3CN4CCC3CC4)cc2c1 (configuration not stated)  370 nM
5. c1ccc2sc(CCC3CN4CCC3CC4)cc2c1 (stereo in doubt; (-)-16b)  220 nM
6. O=C(CC1CN2CCC1CC2)c1cc2ccccc2s1 (single isomer, unassigned; (-))  170 nM
7. O=C(CC1CN2CCC1CC2)c1cc2ccccc2s1 (stereo in doubt; 15b)  150 nM
8. O=C(CC1CN2CCC1CC2)c1cc2ccccc2s1 (single isomer, unassigned; (+))  130 nM
9. c1ccc2sc(CC3CN4CCC3CC4)cc2c1 (configuration not stated)  110 nM
10. c1ccc2sc(CCC3CN4CCC3CC4)cc2c1 (single isomer, unassigned; (+))  65 nM
11. c1ccc2sc(COC3CN4CCC3CC4)cc2c1 (configuration not stated)  59 nM
12. c1ccc2sc(CO[C@@H]3CN4CCC3CC4)cc2c1  26 nM
13. c1ccc2sc(CCC3CN4CCC3CC4)cc2c1 (stereo in doubt; 16b)  23 nM
